According to ChEMBL document CHEMBL3616366, “Design, synthesis and biological activity of new amides derived from 3-methyl-3-phenyl-2,5-dioxo-pyrrolidin-1-yl-acetic acid” (Eur J Med Chem, 2015):
Activity calls are given as the source filed them.

Experiments:
Mus musculus [1] = test: Antinociceptive activity in albino CD-1 mouse assessed as reduction in licking and biting time during phase 2 at 97.51 mg/kg, ip administered 30 mins prior to formalin challenge measured between 15.0 to 30.0 mins relative to control; format: functional; design: scale not given: the % may be the effect or the level left
Rattus norvegicus = species: Rattus norvegicus; test: Displacement of [3H]BTX from voltage-sensitive sodium channel site2 in rat cerebral cortex at 100 uM measured after 60.0 mins by scintillation counting; format: tissue-based
[2] = Neurotoxicity in ip dosed albino CD-1 mouse assessed as motor impairment by rotarod test; format: toxicity, organism-based; settings: in vivo
Method in brief: (§1)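 Quantitative work at time of peak effect previously estimated in screening; groups of six mice given various i.p. doses until ≥3 points within 10–90% seizure protection (MES or scPTZ) or minimal motor impairment on rotarod (10 rpm, failure to hold ≥1 min).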

Mus musculus [3] = test: Neurotoxicity in albino CD-1 mouse assessed as motor impairment at 30 to 300 mg/kg mg/kg, ip measured after 2 hrs by rotarod test; format: toxicity, organism-based; settings: in vivo
Method in brief: (§2)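 Rotarod in male CD-1 mice at 0.5 and 2 h after i.p. 30, 100 or 300 mg/kg (methylcellulose suspension); motor impairment = inability to keep balance on rod turning at 10 rpm for at least 1 min. Minimum neurotoxic dose reported.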

Mus musculus [4] = test: Anticonvulsant activity in ip dosed albino CD-1 mouse assessed as protection against maximal electroshock-induced seizure; format: functional; settings: CD-1, ip; method in brief: as §1
Mus musculus [5] = test: Anticonvulsant activity in albino CD-1 mouse assessed as protection against maximal electroshock-induced seizure at 30 to 300 mg/kg, ip measured after 2.0 hrs; format: functional; settings: CD-1, ip, read-out: MED
Method in brief: (§3)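 Male CD-1 mice (16–26 g), compound suspended in 0.5% methylcellulose/water, i.p. at 30, 100, 300 mg/kg; four mice per group, each used once. Electroconvulsion by electrical stimulus 0.2 s at 50 Hz; protection scored at 0.5 and 2 h. Value is minimum dose showing activity.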

Mus musculus [6] = test: Anticonvulsant activity in ip dosed albino CD-1 mouse assessed as protection against 6 Hz current-induced seizure measured after 0.5 hrs; format: functional; settings: CD-1, ip, read-out: MED
Method in brief: (§4)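 6-Hz psychomotor test: corneal stimulation 32 mA, 0.2 ms monopolar rectangular pulses at 6 Hz for 3 s, mice restrained then released to observation cage. Protected if normal exploratory behaviour resumes within 10 s. Doses 30, 100, 300 mg/kg i.p.; read at 0.5 and 2 h; minimum active dose.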

Mus musculus [7] = test: Anticonvulsant activity in ip dosed albino CD-1 mouse assessed as protection against maximal electroshock-induced seizure measured as time to peak effect; format: functional; method in brief: as §1
Mus musculus [8] = test: Anticonvulsant activity in albino CD-1 mouse assessed as protection against maximal electroshock-induced seizure at 30 to 300 mg/kg, ip measured after 0.5 hrs; format: functional; settings: CD-1, ip, read-out: MED; method in brief: as §3
Vibrio harveyi [9] = test: Mutagenic activity in Vibrio harveyi BB7XM assessed as mutagenicity index at 40 ng/ml; format: organism-based; settings: in vivo
Method in brief: (§5)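 Ames TA100 liquid pre-incubation (minimal medium, 37 °C) and V. harveyi assay (BOSS medium, 30 °C); test at 40 ng/ml, triplicate. Mutagenic index = induced revertants / spontaneous revertants (DMSO control); M.I. ≥2 considered mutagenic.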

Mus musculus [10] = test: Anticonvulsant activity in albino CD-1 mouse assessed as protection against subcutaneous pentylenetetrazole-induced seizure at 30 to 300 mg/kg, ip measured after 2.0 hrs; format: functional
Method in brief: (§6)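 Male CD-1 mice given compound i.p. (0.5% methylcellulose suspension) at 30, 100, 300 mg/kg, four per group; pentylenetetrazole 85 mg/kg s.c. at 0.5 or 2 h. Absence of clonic convulsions (≥5 s) over 30 min observation counts as protection. Minimum active dose reported.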

Salmonella typhimurium [11] = test: Mutagenic activity in Salmonella typhimurium TA100 assessed as mutagenicity index at 40 ng/ml by Ames test; format: toxicity, organism-based; settings: salmonella enterica subsp. enterica serovar typhimurium; method in brief: as §5
Mus musculus [12] = test: Neurotoxicity in albino CD-1 mouse assessed as motor impairment at 30 to 300 mg/kg mg/kg, ip measured after 0.5 hrs by rotarod test; format: toxicity, organism-based; settings: in vivo; method in brief: as §2
Vibrio harveyi [13] = test: Antimutagenic activity in Vibrio harveyi BB7XM assessed as inhibition of nitroquinoline-N-oxide-induced revertant colonies; format: functional
Method in brief: (§7)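 Revertants induced by 4-nitroquinoline-N-oxide (final 40 ng/ml) with versus without test compound; TA100 at 37 °C, V. harveyi strains at 30 °C in BOSS medium. Three independent repetitions; inhibition % = 100 − (R1/R2 × 100); 25–40% moderate, ≥40% strong.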

[14] = Protective index, ratio of TD50 for neurotoxicity in ip dosed albino CD-1 mouse to ED50 for anticonvulsant activity in ip dosed maximal electoshock-induced seizure albino CD-1 mouse model; format: toxicity, organism-based; settings: in vivo, read-out: Ratio TD50/ED50
Method in brief: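 Protective index computed as TD50 (rotarod) divided by ED50 (MES or scPTZ), both from probit analysis on groups of six i.p.-dosed mice.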

Mus musculus [15] = test: Anticonvulsant activity in ip dosed albino CD-1 mouse assessed as protection against 6 Hz current-induced seizure measured after 2.0 hrs; format: functional; method in brief: as §4
Mus musculus [16] = test: Antinociceptive activity in albino CD-1 mouse assessed as reduction in licking and biting time during phase 1 at 97.51 mg/kg, ip administered 30 mins prior to formalin challenge relative to control; format: functional; design: scale not given: the % may be the effect or the level left
Vibrio harveyi [17] = test: Antimutagenic activity in Vibrio harveyi BB7 assessed as inhibition of nitroquinoline-N-oxide-induced revertant colonies; format: functional; method in brief: as §7
Vibrio harveyi [18] = test: Mutagenic activity in Vibrio harveyi BB7 assessed as mutagenicity index at 40 ng/ml; format: organism-based; settings: in vivo; method in brief: as §5
Mus musculus [19] = test: Anticonvulsant activity in albino CD-1 mouse assessed as protection against subcutaneous pentylenetetrazole-induced seizure at 30 to 300 mg/kg, ip measured after 0.5 hrs; format: functional; method in brief: as §6
Mus musculus [20] = test: Antinociceptive activity in albino CD-1 mouse assessed as reduction in licking and biting time during phase 2 at 97.51 mg/kg, ip administered 30 mins prior to formalin challenge measured between 25.0 to 30.0 mins relative to control; format: functional; design: scale not given: the % may be the effect or the level left
Salmonella typhimurium [21] = test: Antimutagenic activity in Salmonella typhimurium TA100 assessed as inhibition of nitroquinoline-N-oxide-induced revertant colonies by Ames test; format: functional, Salmonella enterica subsp. enterica serovar Typhimurium; method in brief: as §7
Mus musculus [22] = test: Antinociceptive activity in albino CD-1 mouse assessed as reduction in licking and biting time during phase 2 at 97.51 mg/kg, ip administered 30 mins prior to formalin challenge measured between 15.0 to 20.0 mins relative to control; format: functional; design: scale not given: the % may be the effect or the level left
Mus musculus [23] = test: Antinociceptive activity in albino CD-1 mouse assessed as reduction in licking and biting time during phase 2 at 97.51 mg/kg, ip administered 30 mins prior to formalin challenge measured between 20.0 to 25.0 mins relative to control; format: functional; design: scale not given: the % may be the effect or the level left
Mus musculus [24] = test: Anticonvulsant activity in ip dosed albino CD-1 mouse assessed as protection against subcutaneous pentylenetetrazole-induced seizure measured as time to peak effect; format: functional; method in brief: as §1
Mus musculus [25] = test: Neurotoxicity in albino CD-1 mouse assessed as motor performance by measuring time spent in chimney at 97.51 mg/kg, ip administered 30 mins prior to chimney test (reference value: 6.29 +/- 2.48 sec); format: toxicity, organism-based; settings: in vivo

`COc1ccccc1N1CCN(C(=O)CN2C(=O)CC(C)(c3ccccc3)C2=O)CC1` (stereo unspecified) showed an Activity (Mus musculus [1]) of 99.3%, an inhibition (Rattus norvegicus) of 44.6% and a TD50 [2] of 240 mg/kg. For the same molecule, the MTC (Mus musculus [3]) was 300 mg/kg, the ED50 (Mus musculus [4]) was 97.5 mg/kg and the minimal effective dose (Mus musculus [5]) was 300 mg/kg. For the same molecule, the minimal effective dose (Mus musculus [6]) was 100 mg/kg, the Time (Mus musculus [7]) was 0.5 h and the minimal effective dose (Mus musculus [8]) was 100 mg/kg. For the same molecule, the Activity_index (Vibrio harveyi [9]) was 0.9, the MED (Mus musculus [10]) was “inactive” and the Activity_index (Salmonella typhimurium [11]) was 0.6. The MTC (Mus musculus [12]) was 300 mg/kg, the “inhibition (INH)” value (Vibrio harveyi [13]) was 51% and the selectivity ratio [14] was 2.46. For the same molecule, the MED (Mus musculus [15]) was “inactive”, the Activity (Mus musculus [16]) was 85.5% and the “inhibition (INH)” value (Vibrio harveyi [17]) was 45%. For the same molecule, the Activity_index (Vibrio harveyi [18]) was 1.2, the MED (Mus musculus [19]) was “inactive” and the Activity (Mus musculus [20]) was 98%. For the same molecule, the “inhibition (INH)” value (Salmonella typhimurium [21]) was 42%, the Activity (Mus musculus [22]) was 100% and the Activity (Mus musculus [23]) was 100%. It also gave a Time (Mus musculus [24]) of 0.5 h and a Time (Mus musculus [25]) of 8.43 s.
